Assay results published in ChEMBL document CHEMBL1137361, “WB4101-related compounds: new, subtype-selective alpha1-adrenoreceptor antagonists (or inverse agonists?)” (J Med Chem, 2006).
Calls of active or inactive are those of the source. No cut-off for these calls is given here.

Columns and labels:
[1] = target: T1, Alpha-1A adrenergic receptor (Rattus norvegicus, UniProt P43140); assay: Activity at adrenergic alpha 1A receptor assessed as antagonsim of noradrenaline-induced contraction of […]; assay type: functional, tissue-based, Sprague-Dawley; details: read-out: pA2 (converted)
T1 sequence (P43140 whole entry): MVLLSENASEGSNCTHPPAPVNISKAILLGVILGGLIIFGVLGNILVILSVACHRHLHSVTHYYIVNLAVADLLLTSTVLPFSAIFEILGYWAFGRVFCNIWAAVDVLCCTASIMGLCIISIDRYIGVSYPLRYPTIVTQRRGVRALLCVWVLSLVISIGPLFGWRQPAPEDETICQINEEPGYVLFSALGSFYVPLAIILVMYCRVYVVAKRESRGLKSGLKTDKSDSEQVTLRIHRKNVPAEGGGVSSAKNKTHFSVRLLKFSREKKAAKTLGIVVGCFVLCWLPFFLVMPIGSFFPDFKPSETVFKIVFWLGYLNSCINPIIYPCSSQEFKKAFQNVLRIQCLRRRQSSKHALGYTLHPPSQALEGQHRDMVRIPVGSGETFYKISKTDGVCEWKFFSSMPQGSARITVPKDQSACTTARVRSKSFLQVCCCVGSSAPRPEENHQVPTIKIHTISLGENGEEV
Summary of the method: (§1)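 Rat vas deferens, prostatic portion. Contraction was induced with (-)-noradrenaline, and blocking activity was measured as antagonism of that contraction.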

[2] = target: T2, Alpha-1D adrenergic receptor (Rattus norvegicus, UniProt P23944); assay: Activity at adrenergic alpha 1D receptor assessed as antagonism on noradrenaline-induced contraction of Sprague-Dawley rat thoracic aorta; assay type: functional, tissue-based; details: read-out: pA2 (converted)
T2 sequence (P23944 whole entry): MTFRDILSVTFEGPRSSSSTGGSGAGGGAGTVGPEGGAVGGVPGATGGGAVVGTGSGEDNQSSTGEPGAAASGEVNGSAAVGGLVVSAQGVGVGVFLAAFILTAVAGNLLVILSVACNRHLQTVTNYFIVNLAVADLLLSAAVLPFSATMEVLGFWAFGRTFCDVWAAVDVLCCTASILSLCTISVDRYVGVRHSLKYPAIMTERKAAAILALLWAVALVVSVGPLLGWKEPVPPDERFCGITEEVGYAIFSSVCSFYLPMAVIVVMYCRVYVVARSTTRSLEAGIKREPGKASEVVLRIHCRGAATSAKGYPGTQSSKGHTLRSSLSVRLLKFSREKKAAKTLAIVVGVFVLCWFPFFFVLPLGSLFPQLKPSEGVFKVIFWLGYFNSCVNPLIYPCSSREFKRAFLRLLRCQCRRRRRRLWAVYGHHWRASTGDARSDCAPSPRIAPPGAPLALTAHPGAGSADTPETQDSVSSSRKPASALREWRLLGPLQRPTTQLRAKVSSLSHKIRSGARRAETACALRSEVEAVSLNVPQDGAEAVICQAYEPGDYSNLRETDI
Summary of the method: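 Rat thoracic aorta contracted with (-)-noradrenaline. Blocking activity was measured as antagonism of the contraction.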

[3] = target: Alpha adrenergic receptor 1A and 1B (Rattus norvegicus) (UniProt P15823+P43140); assay: Selectivity for Sprague-Dawley rat adrenergic alpha 1B receptor over adrenergic alpha 1A receptor; assay type: functional
Cavia porcellus [4] = species on record: Cavia porcellus; assay: Inverse agonist effect on calcium-induced increase in resting tension of calcium-depleted guinea pig thoracic aorta at 100 nM; assay type: functional
Summary of the method: (§2)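 Guinea pig thoracic aorta was calcium-depleted and preincubated with antagonist, then challenged with Ca2+. The Ca2+-induced increase in resting tone was compared with the increase after the same Ca2+ challenge in the absence of antagonist.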

[5] = target: T1, Alpha-1A adrenergic receptor; assay: Activity at adrenergic alpha 1A receptor assessed as antagonism of noradrenaline-induced contraction of Sprague-Dawley rat vas deferens; assay type: functional, tissue-based; details: read-out: pA2 (converted); summary of the method: as §1
[6] = target: Alpha adrenergic receptor (1a and 1d) (Homo sapiens) (UniProt P35348+P25100); assay: Selectivity for human adrenergic alpha 1A receptor over human adrenergic alpha 1D receptor
[7] = target: T3, Alpha-2A adrenergic receptor (Rattus norvegicus, UniProt P22909); assay: Activity at adrenergic alpha 2A receptor assessed as antagonism on clonidine-inhibited twitch responses of field-stimulated Sprague-Dawley rat vas deferens; details: read-out: pA2 (converted)
T3 sequence (P22909 whole entry): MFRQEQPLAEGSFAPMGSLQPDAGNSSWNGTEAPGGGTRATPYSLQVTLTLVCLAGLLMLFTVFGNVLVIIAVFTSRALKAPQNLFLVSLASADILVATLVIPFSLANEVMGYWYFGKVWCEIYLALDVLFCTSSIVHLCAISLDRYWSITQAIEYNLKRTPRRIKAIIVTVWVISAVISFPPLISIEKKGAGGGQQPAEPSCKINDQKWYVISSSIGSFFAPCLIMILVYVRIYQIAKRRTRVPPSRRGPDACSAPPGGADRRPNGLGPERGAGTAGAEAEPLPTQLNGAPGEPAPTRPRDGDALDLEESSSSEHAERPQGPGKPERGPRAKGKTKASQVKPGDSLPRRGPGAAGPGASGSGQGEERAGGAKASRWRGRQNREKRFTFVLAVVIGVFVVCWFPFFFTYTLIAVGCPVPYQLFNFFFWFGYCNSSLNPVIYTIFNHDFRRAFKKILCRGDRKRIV

Cavia porcellus [8] = species on record: Cavia porcellus; assay: Inverse agonist effect on calcium-induced increase in resting tension of calcium-depleted guinea pig thoracic aorta at 10 nM; assay type: functional; summary of the method: as §2

Chain of Alpha adrenergic receptor (1a and 1d) (Homo sapiens) (P25100 whole entry, looked up): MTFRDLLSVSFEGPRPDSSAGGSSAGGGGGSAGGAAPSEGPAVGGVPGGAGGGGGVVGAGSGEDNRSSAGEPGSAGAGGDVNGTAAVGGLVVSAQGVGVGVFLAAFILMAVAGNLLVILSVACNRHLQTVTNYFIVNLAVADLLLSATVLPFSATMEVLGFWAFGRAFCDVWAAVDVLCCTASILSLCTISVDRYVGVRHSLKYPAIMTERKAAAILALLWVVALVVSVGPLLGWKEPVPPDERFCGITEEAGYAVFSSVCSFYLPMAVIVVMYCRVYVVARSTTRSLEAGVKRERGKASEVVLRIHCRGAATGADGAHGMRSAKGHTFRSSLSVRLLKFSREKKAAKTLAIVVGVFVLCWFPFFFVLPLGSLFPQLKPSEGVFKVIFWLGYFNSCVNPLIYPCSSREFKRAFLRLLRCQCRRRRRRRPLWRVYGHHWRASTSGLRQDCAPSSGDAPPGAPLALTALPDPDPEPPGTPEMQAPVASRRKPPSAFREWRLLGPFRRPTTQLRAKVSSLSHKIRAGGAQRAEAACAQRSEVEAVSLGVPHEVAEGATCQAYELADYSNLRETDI
Chain of Alpha adrenergic receptor (1a and 1d) (Homo sapiens) (P35348 whole entry, looked up): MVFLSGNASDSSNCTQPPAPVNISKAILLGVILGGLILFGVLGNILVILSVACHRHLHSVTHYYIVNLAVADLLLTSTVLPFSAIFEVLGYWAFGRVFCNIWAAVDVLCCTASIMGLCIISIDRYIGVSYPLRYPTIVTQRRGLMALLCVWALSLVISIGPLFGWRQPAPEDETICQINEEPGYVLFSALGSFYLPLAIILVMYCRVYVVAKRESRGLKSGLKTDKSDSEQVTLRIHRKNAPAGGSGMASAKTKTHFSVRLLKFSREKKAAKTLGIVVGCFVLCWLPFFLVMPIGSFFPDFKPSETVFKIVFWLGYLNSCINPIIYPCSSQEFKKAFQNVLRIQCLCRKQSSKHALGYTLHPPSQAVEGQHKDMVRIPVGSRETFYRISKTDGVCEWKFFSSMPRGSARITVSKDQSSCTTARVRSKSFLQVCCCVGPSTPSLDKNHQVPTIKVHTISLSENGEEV
Chain of Alpha adrenergic receptor 1A and 1B (Rattus norvegicus) (P15823 whole entry, looked up, one chain of several): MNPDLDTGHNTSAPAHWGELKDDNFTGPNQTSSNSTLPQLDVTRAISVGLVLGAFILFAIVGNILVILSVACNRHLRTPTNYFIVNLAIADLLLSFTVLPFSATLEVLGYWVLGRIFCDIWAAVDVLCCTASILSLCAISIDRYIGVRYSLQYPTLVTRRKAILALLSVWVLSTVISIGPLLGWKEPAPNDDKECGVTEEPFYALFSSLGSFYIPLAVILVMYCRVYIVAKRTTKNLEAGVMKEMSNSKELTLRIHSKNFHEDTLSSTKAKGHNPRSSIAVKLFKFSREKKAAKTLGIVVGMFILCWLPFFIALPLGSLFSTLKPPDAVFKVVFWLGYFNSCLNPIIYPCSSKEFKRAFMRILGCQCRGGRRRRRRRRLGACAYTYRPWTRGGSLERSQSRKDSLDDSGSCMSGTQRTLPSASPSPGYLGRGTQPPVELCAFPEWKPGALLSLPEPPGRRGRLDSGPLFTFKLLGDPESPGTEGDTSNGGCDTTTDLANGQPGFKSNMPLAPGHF

SMILES | Kb [1] | Kb [2] | Selectivity ratio [3] | Kb [5] | Selectivity ratio [6] | Kb [7] | Activity (Cavia porcellus [4]) | Activity (Cavia porcellus [8])
COc1ccc2ccccc2c1OCCNC[C@H]1COc2cc3c(cc2O1)CCCC3 | 42.7 nM | 2570 nM | > 955 | 10.5 nM | 2.2 | > 10000 nM | Active | 
COc1cccc(OC)c1OCCNC[C@H]1COc2cc3ccccc3cc2O1 |  | 182 nM | 0.7 | 3470 nM | 12.3 | > 10000 nM |  | 
COc1ccc2c(c1OCCNC[C@H]1COc3ccccc3O1)CCCC2 |  | 4.07 nM | 0.05 | 91.2 nM | 5.1 |  |  | 
COc1cccc(OC)c1OCCNC[C@H]1COc2cc3c(cc2O1)CCCC3 |  | 4370 nM | < 0.3 | > 10000 nM | 13.5 |  |  | 

More lines, main results first:

Kb [1] | Kb [2] | Selectivity ratio [3] | Kb [5] | Selectivity ratio [6] | Kb [7] | SMILES | Activity (Cavia porcellus [4]) | Activity (Cavia porcellus [8])
 | 10 nM | 0.25 | 58.9 nM | 4.9 | 631 nM | COc1ccc2ccccc2c1OCCNC[C@@H]1COc2ccccc2O1 |  | inactive
 | 1.02 nM | 1.2 | 6.17 nM | 2.8 |  | COc1cccc(-c2ccccc2)c1OCCNC[C@H]1COc2ccccc2O1 |  | inactive
 | 0.0209 nM | 0.2 | 1.1 nM | 4.2 | 1350 nM | COc1ccc2ccccc2c1OCCNC[C@H]1COc2ccccc2O1 |  | Active
 | 61.7 nM | < 0.01 | > 10000 nM | 2.7 |  | COc1ccc(-c2ccccc2)cc1OCCNC[C@H]1COc2ccccc2O1 |  | 
 | 107 nM | 0.17 | 759 nM | 2.5 |  | COc1cc(-c2ccccc2)ccc1OCCNC[C@H]1COc2ccccc2O1 |  | 
